Measured values reported in ChEMBL document CHEMBL3600295, “Synthesis and biological evaluation of a series of fatty acid amides from Echinacea” (Bioorg Med Chem Lett, 2015).
Calls of active or inactive are those of the source. No cut-off for these calls is given here.

Key:
RAW264.7 [1] = experiment: Cytotoxicity against mouse RAW264.7 cells at 100 uM incubated for 18 hrs by LDH release assay; type: cell-based; conditions: raw264.7, 18 h
Method in brief: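 RAW 264.7 murine macrophage-like cells were treated with compound for 18 h. Culture supernatants were then collected and assayed for lactate dehydrogenase activity released from dead or dying cells, using a commercial LDH cytotoxicity kit. Vehicle and lysis-buffer controls were included. Data are means ± SD, n = 2.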

RAW264.7 [2] = experiment: Inhibition of LPS-induced TNFalpha production in mouse RAW264.7 cells at 100 uM incubated for 18 hrs by ELISA method; type: functional; conditions: for inhibition at 100 µM: RAW264.7, 18 h
Method in brief: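 RAW 264.7 cells were co-treated with compound plus 10 ng/mL LPS (R595) for 18 h. Supernatant TNF-α was measured by commercial ELISA and compared with cells stimulated with LPS only.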

RAW264.7 [3] = experiment: Effect on TNFalpha production in mouse RAW264.7 cells at 100 uM incubated for 18 hrs by ELISA method; type: cell-based; conditions: raw264.7, 18 h
Method in brief: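 Compound alone, without LPS, was added to RAW 264.7 murine macrophage-like cells and incubated 18 h. TNF-α in culture supernatants was quantified by commercial ELISA and compared with levels from unstimulated cells.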

SMILES	Activity (RAW264.7 [1])	inhibition (RAW264.7 [2])	Activity (RAW264.7 [3])	inhibition at 100 µM (RAW264.7 [2]) [%]
CCCCCCC/C=C/C=C/C(=O)NCC(C)C	Non-toxic	Active	Non-toxic	
CCCCCCCCCCCC(=O)NCC(C)C	Non-toxic	Active	Non-toxic	
CCCCCCCCCCCC(=O)NCC(C)CC (stereo not drawn)	Non-toxic	Active	Non-toxic	
CCCCCCCCCCCc1nc(CC(C)C)cs1	Non-toxic	inactive		
CCCCCCCCCCCC(=O)NCCCCCC	Non-toxic	Active	Non-toxic	
CCCCCCCC(=O)NCC(C)C	Non-toxic	Active	Non-toxic	
CCCCCCCCC/C=C/C(=O)NCC(C)C	Non-toxic	Active	Non-toxic	
CCCCCCCCC/C=C/C(=O)NCc1ccccc1	Non-toxic		Non-toxic	29.8
CCCCCC(=O)NCC(C)C	Non-toxic	Active	Non-toxic	
CCCCCCCCCC(=O)NCC(C)C [TETRAHYDROPELLITORINE]	Non-toxic	Active	Non-toxic	
CCCCCCCCC/C=C/C(=O)NCC(C)CC (stereo not drawn)	Toxic	Active	Non-toxic	
CCCC(=O)NCC(C)C	Non-toxic	Active	Non-toxic	
CCCCCCCCCCCC(=O)NCc1ccccc1 [N-BENZYLDODECANAMIDE]	Non-toxic		Non-toxic	32.4
CCCCCCCCCCCc1nc(C(C)C)cs1	Non-toxic	inactive		
CCCCCCCCCCCCNCC(C)C	Toxic		Non-toxic	99.8
